Where only a bound is given, the exact number is not on record here.

Our source for the Ki and IC50 values is ChEMBL document CHEMBL2169809, “Identification of high-affinity P2Y₁₂ antagonists based on a phenylpyrazole glutamic acid piperazine backbone” (J Med Chem, 2012).

Sequence of P2Y purinoceptor 12 (Q9H244 whole entry): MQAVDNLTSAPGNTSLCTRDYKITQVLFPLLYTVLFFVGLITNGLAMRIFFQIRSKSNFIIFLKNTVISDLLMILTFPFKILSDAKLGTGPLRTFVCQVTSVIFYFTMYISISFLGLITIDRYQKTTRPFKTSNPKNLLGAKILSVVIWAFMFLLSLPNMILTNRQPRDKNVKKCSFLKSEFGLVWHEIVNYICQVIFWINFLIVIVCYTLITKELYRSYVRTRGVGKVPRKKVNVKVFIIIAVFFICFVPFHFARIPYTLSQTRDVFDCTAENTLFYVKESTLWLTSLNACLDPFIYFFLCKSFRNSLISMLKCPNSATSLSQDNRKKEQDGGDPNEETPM

One test concerns the target P2Y purinoceptor 12 (Homo sapiens, UniProt Q9H244). Put plainly: Displacement of [33P]2-MeS-ADP from human recombinant P2Y12 receptor expressed in CHO cell membranes by scintillation counting method.
The term Ki denotes a measure of affinity in units of concentration, obtained from inhibition or displacement. In the case of `CCOC(=O)N1CCN(C(=O)[C@H](CCNS(C)(=O)=O)NC(=O)c2cc(OCC(=O)N3CCC[C@H]3C(=O)NC3CCC3)n(-c3ccccc3)n2)CC1`, the inhibition constant (Ki) came out at 23 nM.
The same measure, in the same setting: to `CCOC(=O)N1CCN(C(=O)[C@H](CCN)NC(=O)c2cc(OCC(=O)N3CCC[C@H]3C(=O)NC3CCC3)n(-c3ccccc3)n2)CC1` belongs 180 nM; to `CCOC(=O)N1CCN(C(=O)[C@H](CCNC(C)=O)NC(=O)c2cc(OCC(=O)N3CCC[C@H]3C(=O)NC3CCC3)n(-c3ccccc3)n2)CC1`, 42 nM.
Still for that read-out and setting: with `CCOC(=O)N1CCN(C(=O)[C@H](CCO)NC(=O)c2cc(OCC(=O)N3CCC[C@H]3C(=O)NC3CCC3)n(-c3ccccc3)n2)CC1` the figure was 23 nM; with `CCCCOC(=O)N1CCN(C(=O)[C@H](CCCO)NC(=O)c2cc(OCC(=O)N3CCC[C@H]3C(=O)NC3CCC3)n(-c3ccccc3)n2)CC1`, 6.5 nM; with `CCOC(=O)N1CCN(C(=O)[C@H](CCCCO)NC(=O)c2cc(OCC(=O)N3CCC[C@H]3C(=O)NC3CCC3)n(-c3ccccc3)n2)CC1`, 202 nM.
Same read-out and setting: with `CCC[C@H](NC(=O)c1cc(OCC(=O)N2CCC[C@H]2C(=O)NC2CCC2)n(-c2ccccc2)n1)C(=O)N1CCN(C(=O)OCC)CC1` the figure was 172 nM.
Consider `CCOC(=O)N1CCN(C(=O)[C@H](CC(C)C)NC(=O)c2cc(OCC(=O)N3CCC[C@H]3C(=O)NC3CCC3)n(-c3ccccc3)n2)CC1`, for which the Ki is 207 nM.
On the same count and under the same terms, with `CCOC(=O)N1CCN(C(=O)[C@@H](NC(=O)c2cc(OCC(=O)N3CCC[C@H]3C(=O)NC3CCC3)n(-c3ccccc3)n2)C(C)C)CC1` the figure was 183 nM; with `CCOC(=O)N1CCN(C(=O)[C@H](C)NC(=O)c2cc(OCC(=O)N3CCC[C@H]3C(=O)NC3CCC3)n(-c3ccccc3)n2)CC1`, 111 nM.
On the same count and under the same terms, to `CCCCOC(=O)NC1CCN(C(=O)[C@H](CCC(=O)O)NC(=O)c2cc(OCC(=O)N3CCC[C@H]3C(=O)NC3CCC3)n(-c3ccccc3)n2)C1` (some centres not stated) belongs 82 nM; to `CCCCOC(=O)N1CCC(NC(=O)[C@H](CCC(=O)O)NC(=O)c2cc(OCC(=O)N3CCC[C@H]3C(=O)NC3CCC3)n(-c3ccccc3)n2)C1` (some centres not stated), 193 nM.
`COc1cccc(N2CCN(C(=O)[C@H](CCC(=O)O)NC(=O)c3cc(OCC(=O)N4CCC[C@H]4C(=O)NC4CCC4)n(-c4ccccc4)n3)CC2)c1`: the Ki amounted to 30 nM.
The same measure, in the same setting: with `O=C(O)CC[C@H](NC(=O)c1cc(OCC(=O)N2CCC[C@H]2C(=O)NC2CCC2)n(-c2ccccc2)n1)C(=O)N1CCC(C(=O)c2ccccc2)CC1` the figure was 40 nM.
Same read-out and setting: with `O=C(O)CC[C@H](NC(=O)c1cc(OCC(=O)N2CCC[C@H]2C(=O)NC2CCC2)n(-c2ccccc2)n1)C(=O)N1CCN(C(=O)c2ccccc2)CC1` the figure was 130 nM.
Consider `O=C(O)CC[C@H](NC(=O)c1cc(OCC(=O)N2CCC[C@H]2C(=O)NC2CCC2)n(-c2ccccc2)n1)C(=O)N1CCN(C(=O)OCc2ccccc2)CC1`, for which the inhibition constant (Ki) came out at 5.7 nM.
Same read-out and setting: to `O=C(O)CC[C@H](NC(=O)c1cc(OCC(=O)N2CCC[C@H]2C(=O)NC2CCC2)n(-c2ccccc2)n1)C(=O)N1CCN(C(=O)Oc2ccccc2)CC1` belongs 71 nM; to `O=C(O)CC[C@H](NC(=O)c1cc(OCC(=O)N2CCC[C@H]2C(=O)NC2CCC2)n(-c2ccccc2)n1)C(=O)N1CCN(C(=O)OC2CCC2)CC1`, 5 nM; to `CCOC(=O)N1CCN(C(=O)[C@H](CCC(=O)O)NC(=O)c2cc(OCC(=O)N3CCC[C@H]3C(=O)NC3CCC3)n(-c3ccccc3)n2)[C@H](C)C1`, 7.7 nM.
On the same count and under the same terms, with `CCOC(=O)N1CCN(C(=O)[C@H](CCC(=O)O)NC(=O)c2cc(OCC(=O)N3CCC[C@H]3C(=O)NC3CCC3)n(-c3ccccc3)n2)[C@@H](C)C1` the figure was 54 nM; with `CCOC(=O)N1CCN(C(=O)[C@H](CCC(=O)O)NC(=O)c2cc(OCC(=O)N3CCC[C@H]3C(=O)NC3CCC3)n(-c3ccccc3)n2)C[C@@H]1C`, 80 nM; with `CCOC(=O)N1CCN(C(=O)[C@H](CCC(=O)O)NC(=O)c2cc(OCC(=O)N3CCC[C@H]3C(=O)NC3CCC3)n(-c3ccccc3)n2)C[C@H]1C`, 51 nM.
The same measure, in the same setting: with `CCOC(=O)N1CCN(C(=O)[C@H](CNS(C)(=O)=O)NC(=O)c2cc(OCC(=O)N3CCC[C@H]3C(=O)NC3CCC3)n(-c3ccccc3)n2)CC1` the figure was 48 nM.

The subject of a further test is Platelet. Put plainly: Inhibition of ADP-stimulated platelet aggregation in human platelet rich plasma by 96-well format based turbidimetric method. It is filed as functional. The method in brief: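 Citrated (ACD-A) donor blood was spun at 150g for 15 min at room temperature to give PRP. PRP was adjusted with PPP to 3 × 10^8 platelets/mL. Compound, diluted in NaCl, was preincubated with hPRP for 5 min before ADP was added.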
What is called IC50 is the concentration that gives 50% inhibition. Higher therefore signals weaker potency. The molecule `CCOC(=O)N1CCN(C(=O)[C@H](CCN)NC(=O)c2cc(OCC(=O)N3CCC[C@H]3C(=O)NC3CCC3)n(-c3ccccc3)n2)CC1` yielded a half-inhibitory concentration (IC50) of 3770 nM.
In turn, `CCOC(=O)N1CCN(C(=O)[C@H](CCNC(C)=O)NC(=O)c2cc(OCC(=O)N3CCC[C@H]3C(=O)NC3CCC3)n(-c3ccccc3)n2)CC1` had an IC50 of 675 nM.
The same measure, in the same setting: with `CCOC(=O)N1CCN(C(=O)[C@H](CCO)NC(=O)c2cc(OCC(=O)N3CCC[C@H]3C(=O)NC3CCC3)n(-c3ccccc3)n2)CC1` the figure was 210 nM; with `CCCCOC(=O)N1CCN(C(=O)[C@H](CCCO)NC(=O)c2cc(OCC(=O)N3CCC[C@H]3C(=O)NC3CCC3)n(-c3ccccc3)n2)CC1`, 92 nM; with `CCOC(=O)N1CCN(C(=O)[C@H](CCCCO)NC(=O)c2cc(OCC(=O)N3CCC[C@H]3C(=O)NC3CCC3)n(-c3ccccc3)n2)CC1`, 2400 nM.
The same measure, in the same setting: with `CCC[C@H](NC(=O)c1cc(OCC(=O)N2CCC[C@H]2C(=O)NC2CCC2)n(-c2ccccc2)n1)C(=O)N1CCN(C(=O)OCC)CC1` the figure was 3610 nM; with `CCOC(=O)N1CCN(C(=O)[C@H](CC(C)C)NC(=O)c2cc(OCC(=O)N3CCC[C@H]3C(=O)NC3CCC3)n(-c3ccccc3)n2)CC1`, greater than 5000 nM.
On the same count and under the same terms, to `CCOC(=O)N1CCN(C(=O)[C@@H](NC(=O)c2cc(OCC(=O)N3CCC[C@H]3C(=O)NC3CCC3)n(-c3ccccc3)n2)C(C)C)CC1` belongs 1900 nM; to `CCOC(=O)N1CCN(C(=O)[C@H](C)NC(=O)c2cc(OCC(=O)N3CCC[C@H]3C(=O)NC3CCC3)n(-c3ccccc3)n2)CC1`, 2210 nM; to `CCCCOC(=O)NC1CCN(C(=O)[C@H](CCC(=O)O)NC(=O)c2cc(OCC(=O)N3CCC[C@H]3C(=O)NC3CCC3)n(-c3ccccc3)n2)C1` (some centres not stated), 1880 nM.
`CCCCOC(=O)N1CCC(NC(=O)[C@H](CCC(=O)O)NC(=O)c2cc(OCC(=O)N3CCC[C@H]3C(=O)NC3CCC3)n(-c3ccccc3)n2)C1` (some centres not stated) returned a concentration for half-maximal inhibition (IC50) greater than 5000 nM.
`COc1cccc(N2CCN(C(=O)[C@H](CCC(=O)O)NC(=O)c3cc(OCC(=O)N4CCC[C@H]4C(=O)NC4CCC4)n(-c4ccccc4)n3)CC2)c1`: half-maximal inhibition (IC50) was put at 790 nM.
On the same count and under the same terms, to `O=C(O)CC[C@H](NC(=O)c1cc(OCC(=O)N2CCC[C@H]2C(=O)NC2CCC2)n(-c2ccccc2)n1)C(=O)N1CCC(C(=O)c2ccccc2)CC1` belongs 1330 nM; to `O=C(O)CC[C@H](NC(=O)c1cc(OCC(=O)N2CCC[C@H]2C(=O)NC2CCC2)n(-c2ccccc2)n1)C(=O)N1CCN(C(=O)c2ccccc2)CC1`, 1230 nM; to `O=C(O)CC[C@H](NC(=O)c1cc(OCC(=O)N2CCC[C@H]2C(=O)NC2CCC2)n(-c2ccccc2)n1)C(=O)N1CCN(C(=O)OCc2ccccc2)CC1`, 124 nM.
Still for that read-out and setting: to `O=C(O)CC[C@H](NC(=O)c1cc(OCC(=O)N2CCC[C@H]2C(=O)NC2CCC2)n(-c2ccccc2)n1)C(=O)N1CCN(C(=O)Oc2ccccc2)CC1` belongs 1080 nM.
Still for that read-out and setting: to `O=C(O)CC[C@H](NC(=O)c1cc(OCC(=O)N2CCC[C@H]2C(=O)NC2CCC2)n(-c2ccccc2)n1)C(=O)N1CCN(C(=O)OC2CCC2)CC1` belongs 14 nM; to `CCOC(=O)N1CCN(C(=O)[C@H](CCC(=O)O)NC(=O)c2cc(OCC(=O)N3CCC[C@H]3C(=O)NC3CCC3)n(-c3ccccc3)n2)[C@H](C)C1`, 72 nM.
Molecule `CCOC(=O)N1CCN(C(=O)[C@H](CCC(=O)O)NC(=O)c2cc(OCC(=O)N3CCC[C@H]3C(=O)NC3CCC3)n(-c3ccccc3)n2)[C@@H](C)C1` registered a half-inhibitory concentration (IC50) of 430 nM.
The molecule `CCOC(=O)N1CCN(C(=O)[C@H](CCC(=O)O)NC(=O)c2cc(OCC(=O)N3CCC[C@H]3C(=O)NC3CCC3)n(-c3ccccc3)n2)C[C@@H]1C` registered an IC50 of 1510 nM.
Still for that read-out and setting: with `CCOC(=O)N1CCN(C(=O)[C@H](CCC(=O)O)NC(=O)c2cc(OCC(=O)N3CCC[C@H]3C(=O)NC3CCC3)n(-c3ccccc3)n2)C[C@H]1C` the figure was 335 nM.
Same read-out and setting: with `CCOC(=O)N1CCN(C(=O)[C@H](CNS(C)(=O)=O)NC(=O)c2cc(OCC(=O)N3CCC[C@H]3C(=O)NC3CCC3)n(-c3ccccc3)n2)CC1` the figure was 1200 nM.

The next test deals with Platelet. Put plainly: Inhibition of ADP-stimulated platelet aggregation in human platelet rich plasma by light transmission aggregometry based Born method. It is filed as functional, cell-based.
`CCOC(=O)N1CCN(C(=O)[C@H](CCO)NC(=O)c2cc(OCC(=O)N3CCC[C@H]3C(=O)NC3CCC3)n(-c3ccccc3)n2)CC1` registered a half-maximal inhibitory concentration (IC50) of 120 nM. That is a sub-micromolar value.
The same measure, in the same setting: with `CCCCOC(=O)N1CCN(C(=O)[C@H](CCCO)NC(=O)c2cc(OCC(=O)N3CCC[C@H]3C(=O)NC3CCC3)n(-c3ccccc3)n2)CC1` the figure was 70 nM.
